Active and inactive are the calls of the source. The calls are words filed in the database; no cut-off is given here. Non-standard residues stand in square brackets, D forms with d. Residues, ends and D or L forms follow the SMILES beside them. Gla = N[C@@H](CC(C(=O)O)C(=O)O)C(=O)O; Hyp = O=C(O)[C@@H]1C[C@@H](O)CN1
Experiments:
[1] = target: Glutamate receptor ionotropic, NMDA 2D (Rattus norvegicus, UniProt P35439+Q62645); test: Inhibition of rat NMDA NR2D receptor expressed in xenopus oocytes coexpressing NMDA NR13b assessed as effect on glycine-induced current response at -70 mV by voltage clamp method; assay type: cell-based, Oocyte
Glutamate receptor ionotropic, NMDA 2D, sequence (Q62645 whole entry, the tested form may be a part, one chain of several): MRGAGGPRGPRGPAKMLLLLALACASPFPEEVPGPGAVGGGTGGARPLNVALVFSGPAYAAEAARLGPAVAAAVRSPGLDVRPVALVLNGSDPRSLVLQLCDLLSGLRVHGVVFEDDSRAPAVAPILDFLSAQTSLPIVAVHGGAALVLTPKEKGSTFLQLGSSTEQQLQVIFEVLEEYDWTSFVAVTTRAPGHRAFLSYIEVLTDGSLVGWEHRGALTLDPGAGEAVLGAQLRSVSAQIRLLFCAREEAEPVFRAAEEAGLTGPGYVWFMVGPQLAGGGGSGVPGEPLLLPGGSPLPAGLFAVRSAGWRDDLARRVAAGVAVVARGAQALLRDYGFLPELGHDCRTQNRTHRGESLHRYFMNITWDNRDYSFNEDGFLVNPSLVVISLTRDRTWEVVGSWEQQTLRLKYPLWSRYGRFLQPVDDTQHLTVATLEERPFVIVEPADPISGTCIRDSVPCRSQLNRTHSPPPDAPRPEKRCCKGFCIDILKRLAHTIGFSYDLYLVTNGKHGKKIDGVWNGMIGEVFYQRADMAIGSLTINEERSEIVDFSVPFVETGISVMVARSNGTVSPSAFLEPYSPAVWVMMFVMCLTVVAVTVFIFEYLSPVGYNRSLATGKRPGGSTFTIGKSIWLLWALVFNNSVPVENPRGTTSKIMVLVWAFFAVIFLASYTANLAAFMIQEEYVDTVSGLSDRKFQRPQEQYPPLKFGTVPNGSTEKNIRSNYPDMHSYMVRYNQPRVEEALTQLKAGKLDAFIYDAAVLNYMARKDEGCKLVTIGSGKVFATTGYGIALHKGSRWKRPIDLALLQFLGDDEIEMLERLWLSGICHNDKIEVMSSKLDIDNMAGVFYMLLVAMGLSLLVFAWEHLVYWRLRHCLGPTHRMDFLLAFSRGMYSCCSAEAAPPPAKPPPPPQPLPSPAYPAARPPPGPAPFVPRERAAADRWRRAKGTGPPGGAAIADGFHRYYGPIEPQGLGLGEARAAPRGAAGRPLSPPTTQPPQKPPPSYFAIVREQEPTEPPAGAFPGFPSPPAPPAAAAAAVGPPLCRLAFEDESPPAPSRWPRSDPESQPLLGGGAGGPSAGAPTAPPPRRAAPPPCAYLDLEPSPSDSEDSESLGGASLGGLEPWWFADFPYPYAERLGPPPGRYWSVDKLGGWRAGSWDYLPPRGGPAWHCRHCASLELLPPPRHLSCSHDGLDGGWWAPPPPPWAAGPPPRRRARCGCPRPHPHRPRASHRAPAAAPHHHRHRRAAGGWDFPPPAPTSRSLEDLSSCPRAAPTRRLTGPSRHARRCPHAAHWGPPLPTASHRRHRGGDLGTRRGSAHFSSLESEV
Summary of the method: (§1)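 Xenopus oocytes expressing rat NR1-3b with one NR2 subunit (A–D), voltage-clamped at -70 mV. Perfusion was Mg2+-free ND96 (pH 7.2–7.5) with 0.1 mg/ml BSA. Peptide was applied in a static bath for 5–10 min; the agonist-evoked current was then expressed as % of the pre-peptide current. IC50s were taken from concentration-response curves, n ≥ 3 per point.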

[2] = target: Glutamate receptor ionotropic, NMDA 2A (Rattus norvegicus, UniProt P35439+Q00959); test: Inhibition of rat NMDA NR2A receptor expressed in xenopus oocytes coexpressing NMDA NR13b assessed as effect on glycine-induced current response at -70 mV by voltage clamp method; assay type: cell-based, Oocyte; summary of the method: as §1
[3] = target: Glutamate receptor ionotropic, NMDA 2B (Rattus norvegicus, UniProt P35439+Q00960); test: Inhibition of rat NMDA NR2B receptor expressed in xenopus oocytes coexpressing NMDA NR13b assessed as effect on glycine-induced current response at -70 mV by voltage clamp method; assay type: cell-based, Oocyte; summary of the method: as §1
Glutamate receptor ionotropic, NMDA 2B, sequence (Q00960 whole entry, one chain of several): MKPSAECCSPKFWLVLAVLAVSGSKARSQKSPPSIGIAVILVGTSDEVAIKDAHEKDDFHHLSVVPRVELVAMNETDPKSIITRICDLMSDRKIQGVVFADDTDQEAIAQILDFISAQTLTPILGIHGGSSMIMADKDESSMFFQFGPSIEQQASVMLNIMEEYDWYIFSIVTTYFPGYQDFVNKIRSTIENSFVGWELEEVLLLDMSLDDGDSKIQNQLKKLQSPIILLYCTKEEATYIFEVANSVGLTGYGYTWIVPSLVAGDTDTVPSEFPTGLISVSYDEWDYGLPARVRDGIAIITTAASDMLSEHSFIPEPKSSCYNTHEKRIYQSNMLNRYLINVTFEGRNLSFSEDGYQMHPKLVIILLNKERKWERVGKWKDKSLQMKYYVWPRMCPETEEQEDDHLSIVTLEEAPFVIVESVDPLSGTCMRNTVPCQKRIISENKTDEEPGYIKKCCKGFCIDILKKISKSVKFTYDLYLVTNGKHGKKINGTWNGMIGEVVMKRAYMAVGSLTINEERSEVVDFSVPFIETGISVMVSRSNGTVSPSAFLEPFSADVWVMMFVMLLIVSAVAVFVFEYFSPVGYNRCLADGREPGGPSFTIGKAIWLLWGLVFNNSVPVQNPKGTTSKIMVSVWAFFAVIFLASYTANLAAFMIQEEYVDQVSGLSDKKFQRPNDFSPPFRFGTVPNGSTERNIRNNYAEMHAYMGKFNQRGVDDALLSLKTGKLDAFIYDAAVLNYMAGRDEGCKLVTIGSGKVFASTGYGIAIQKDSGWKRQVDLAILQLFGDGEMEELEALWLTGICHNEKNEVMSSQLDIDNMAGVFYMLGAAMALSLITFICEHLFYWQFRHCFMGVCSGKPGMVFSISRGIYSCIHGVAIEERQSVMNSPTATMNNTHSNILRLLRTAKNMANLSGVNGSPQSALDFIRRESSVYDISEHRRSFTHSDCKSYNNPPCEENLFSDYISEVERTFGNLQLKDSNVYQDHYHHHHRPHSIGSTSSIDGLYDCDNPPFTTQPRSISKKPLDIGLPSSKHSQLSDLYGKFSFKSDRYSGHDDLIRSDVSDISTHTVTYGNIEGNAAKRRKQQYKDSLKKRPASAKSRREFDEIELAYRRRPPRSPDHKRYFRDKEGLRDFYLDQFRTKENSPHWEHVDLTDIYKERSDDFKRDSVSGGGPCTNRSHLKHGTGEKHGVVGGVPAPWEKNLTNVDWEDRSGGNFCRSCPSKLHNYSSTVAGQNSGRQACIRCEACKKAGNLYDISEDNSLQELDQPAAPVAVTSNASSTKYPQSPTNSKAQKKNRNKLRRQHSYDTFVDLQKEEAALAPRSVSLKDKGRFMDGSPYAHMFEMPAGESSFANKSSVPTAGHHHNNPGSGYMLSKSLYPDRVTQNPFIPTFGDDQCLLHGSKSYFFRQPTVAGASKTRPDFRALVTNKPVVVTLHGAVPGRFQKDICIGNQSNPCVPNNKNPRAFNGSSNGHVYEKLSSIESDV

[4] = target: Glutamate receptor ionotropic, NMDA 2C (Rattus norvegicus, UniProt P35439+Q00961); test: Inhibition of rat NMDA NR2C receptor expressed in xenopus oocytes coexpressing NMDA NR13b assessed as effect on glycine-induced current response at -70 mV by voltage clamp method; assay type: cell-based, Oocyte; summary of the method: as §1
Glutamate receptor ionotropic, NMDA 2C, sequence (Q00961 whole entry, one chain of several): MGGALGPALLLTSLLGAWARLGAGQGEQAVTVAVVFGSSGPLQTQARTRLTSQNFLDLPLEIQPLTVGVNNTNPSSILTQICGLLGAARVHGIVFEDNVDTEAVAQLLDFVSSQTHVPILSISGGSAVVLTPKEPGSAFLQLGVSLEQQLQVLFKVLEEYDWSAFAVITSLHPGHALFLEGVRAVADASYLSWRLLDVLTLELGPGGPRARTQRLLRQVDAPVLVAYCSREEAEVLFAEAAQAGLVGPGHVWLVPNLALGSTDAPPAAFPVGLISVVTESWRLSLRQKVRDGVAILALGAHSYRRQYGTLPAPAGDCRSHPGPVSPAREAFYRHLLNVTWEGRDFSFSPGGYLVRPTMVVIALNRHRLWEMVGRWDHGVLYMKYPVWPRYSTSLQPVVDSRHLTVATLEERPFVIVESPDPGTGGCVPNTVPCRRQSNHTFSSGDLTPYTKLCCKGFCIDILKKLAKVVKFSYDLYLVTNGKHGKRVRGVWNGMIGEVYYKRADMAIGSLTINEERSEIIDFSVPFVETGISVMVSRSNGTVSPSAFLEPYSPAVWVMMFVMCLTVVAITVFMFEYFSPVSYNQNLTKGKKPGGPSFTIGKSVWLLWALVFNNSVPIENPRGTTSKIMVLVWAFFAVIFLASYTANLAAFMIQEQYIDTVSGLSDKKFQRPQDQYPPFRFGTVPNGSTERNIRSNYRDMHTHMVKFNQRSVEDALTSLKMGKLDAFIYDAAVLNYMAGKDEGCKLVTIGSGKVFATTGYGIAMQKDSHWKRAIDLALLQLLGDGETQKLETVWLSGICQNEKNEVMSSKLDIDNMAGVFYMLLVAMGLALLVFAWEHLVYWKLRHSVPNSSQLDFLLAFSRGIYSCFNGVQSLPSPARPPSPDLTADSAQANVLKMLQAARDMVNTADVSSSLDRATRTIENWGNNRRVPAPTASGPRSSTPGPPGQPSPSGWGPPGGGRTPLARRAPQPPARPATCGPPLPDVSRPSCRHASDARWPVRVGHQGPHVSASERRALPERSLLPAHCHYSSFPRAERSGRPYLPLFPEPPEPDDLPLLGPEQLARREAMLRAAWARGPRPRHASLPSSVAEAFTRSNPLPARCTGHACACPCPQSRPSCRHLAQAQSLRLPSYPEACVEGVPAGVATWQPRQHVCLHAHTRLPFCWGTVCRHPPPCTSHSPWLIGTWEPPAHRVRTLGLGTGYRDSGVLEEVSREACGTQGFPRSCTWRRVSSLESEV

[5] = species on record: Rattus norvegicus; test: Selectivity ratio, IC50 for rat NMDA NR2D receptor to IC50 for rat NMDA NR2B receptor
Summary of the method: (§2)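 Ratios of IC50s taken from oocyte concentration-response curves for rat NR1-3b co-expressed with NR2A, NR2B or NR2D, recorded at -70 mV in Mg2+-free ND96 with 5–10-min static-bath peptide application, n ≥ 3 per point.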

[6] = tested on: Mus musculus; test: Induction of sleep in intracranially dosed 10-day old Swiss-Webster mouse assessed as average onset of deep sleep at 5 nmol; assay type: functional
Summary of the method: (§3)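 Intracranial injection of synthetic peptide (0.5, 1 or 5 nmol) in 20 μl normal saline into 10-day-old Swiss-Webster mice, 2–6 per dose. Con-G served as positive control and saline as negative control. Deep-sleep onset was the time at which a mouse no longer tried to right itself after being rolled onto its back; onset times were averaged.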

[7] = tested on: Mus musculus; test: Induction of sleep in intracranially dosed 10-day old Swiss-Webster mouse assessed as average onset of deep sleep at 1 nmol; assay type: functional; summary of the method: as §3
[8] = tested on: Mus musculus; test: Induction of sleep in intracranially dosed 10-day old Swiss-Webster mouse assessed as average onset of deep sleep at 0.5 nmol; assay type: functional; summary of the method: as §3
[9] = species on record: Rattus norvegicus; test: Selectivity ratio, IC50 for rat NMDA NR2A receptor to IC50 for rat NMDA NR2D receptor; summary of the method: as §2
[10] = tested on: Mus musculus; test: Induction of hyperactivity intracranially dosed 24-day old Swiss-Webster mouse; assay type: functional, organism-based
Summary of the method: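 Intracranial injection of 2 nmol peptide in 20 μl normal saline (29-gauge needle) into 24-day-old mice (12.2–12.8 g). An equal volume of saline served as negative control. Mice were watched in cages for hyperactivity: continuous walking, excessive grooming and climbing of the cage wall.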

[11] = target: Glutamate receptor ionotropic, NMDA 2B (Rattus norvegicus) (UniProt Q00960); test: Inhibition of rat NMDA NR2B receptor expressed in xenopus oocytes coexpressing NMDA NR13b assessed as effect on glycine-induced current response at 1 uM at -70 mV by voltage clamp method; assay type: cell-based; conditions: Oocyte
Summary of the method: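 Oocytes expressing rat NR1-3b/NR2B, voltage-clamped at -70 mV in Mg2+-free ND96 with 0.1 mg/ml BSA. Baseline currents were recorded, followed by a 10-min static-bath buffer control. Then 1 μM peptide was applied in a static bath for 10 min, and the next agonist-evoked current was expressed as % of the pre-peptide amplitude.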

SMILES	IC50 [1]	IC50 [2]	IC50 [3]	IC50 [4]	Ratio IC50 [5]	Activity [6]	Activity [7]	Activity [8]	Ratio IC50 [9]	Activity [10]	Activity [11]
CC[C@H](C)[C@H](NC(=O)[C@H](CCCCN)NC(=O)CNC(=O)[C@H](Cc1ccc(O)cc1)NC(=O)[C@H](CCCCN)NC(=O)[C@H](CC(C)C)NC(=O)[C@H](CCC(N)=O)NC(=O)[C@H](Cc1ccc(O)cc1)NC(=O)[C@H](CC(C(=O)O)C(=O)O)NC(=O)[C@H](CCCN=C(N)N)NC(=O)[C@@H](NC(=O)[C@H](C)NC(=O)[C@H](CC(C(=O)O)C(=O)O)NC(=O)[C@H](C)NC(=O)[C@H](Cc1ccc(O)cc1)NC(=O)[C@H](CC(C(=O)O)C(=O)O)NC(=O)[C@@H]1C[C@@H](O)CN1C(=O)[C@H](CCC(=O)O)NC(=O)[C@@H](N)CC(=O)O)[C@@H](C)CC)C(=O)O (H-DE[Hyp][Gla]YA[Gla]AIR[Gla]YQLKYGKI-OH)	1000 nM	> 10000 nM	500 nM	≥ 10000 nM	–	–	–	–	–	–	–
CC[C@H](C)[C@H](NC(=O)[C@H](CCCCN)NC(=O)CNC(=O)[C@H](Cc1ccc(O)cc1)NC(=O)[C@H](CCCCN)NC(=O)[C@H](CC(C)C)NC(=O)[C@H](CCC(N)=O)NC(=O)[C@H](Cc1ccc(O)cc1)NC(=O)[C@H](CC(C(=O)O)C(=O)O)NC(=O)[C@H](CCCNC(=N)N)NC(=O)[C@@H](NC(=O)[C@H](C)NC(=O)[C@H](CC(C(=O)O)C(=O)O)NC(=O)[C@H](C)NC(=O)[C@H](Cc1ccc(O)cc1)NC(=O)[C@H](CC(C(=O)O)C(=O)O)NC(=O)[C@@H]1C[C@@H](O)CN1C(=O)[C@H](CCC(=O)O)NC(=O)[C@@H](N)CC(=O)O)[C@@H](C)CC)C(=O)O (H-DE[Hyp][Gla]YA[Gla]AIR[Gla]YQLKYGKI-OH)	–	–	–	–	2	9.7 min	14 min	17.5 min	> 10	Active	–
CC[C@H](C)[C@H](NC(=O)[C@H](CCCCN)NC(=O)CNC(=O)[C@H](Cc1cnc[nH]1)NC(=O)[C@@H](NC(=O)[C@H](CC(C)C)NC(=O)[C@H](CCC(N)=O)NC(=O)[C@H](Cc1ccc(O)cc1)NC(=O)[C@H](CC(C(=O)O)C(=O)O)NC(=O)[C@H](CCCNC(=N)N)NC(=O)[C@@H](NC(=O)CNC(=O)[C@H](CC(C(=O)O)C(=O)O)NC(=O)[C@H](C)NC(=O)[C@H](Cc1ccc(O)cc1)NC(=O)[C@H](CC(C(=O)O)C(=O)O)NC(=O)[C@H](CC(=O)O)NC(=O)[C@H](CCC(=O)O)NC(=O)CN)[C@@H](C)CC)[C@@H](C)CC)C(=O)O (H-GED[Gla]YA[Gla]GIR[Gla]YQLIHGKI-OH)	1000 nM	> 10000 nM	200 nM	≥ 10000 nM	5	9 min	12.2 min	18 min	> 10	Active	Active
CC(C)C[C@H](NC(=O)CNC(=O)[C@H](CC(C(=O)O)C(=O)O)NC(=O)[C@H](C)NC(=O)[C@H](Cc1c[nH]c2ccccc12)NC(=O)[C@H](CCCCN)NC(=O)[C@H](C)NC(=O)[C@@H](NC(=O)[C@H](CC(C(=O)O)C(=O)O)NC(=O)[C@@H]1C[C@@H](O)CN1C(=O)[C@H](CCC(=O)O)NC(=O)CN)C(C)C)C(=O)N[C@@H](CCCN=C(N)N)C(=O)N[C@@H](CC(C(=O)O)C(=O)O)C(=O)N[C@@H](CCCCN)C(=O)N[C@@H](C)C(=O)N[C@@H](C)C(=O)N[C@@H](CO)C(=O)N[C@@H](CC(N)=O)C(N)=O (H-GE[Hyp][Gla]VAKWA[Gla]GLR[Gla]KAASN-NH2)	8000 nM	> 10000 nM	500 nM	≥ 10000 nM	–	–	–	–	–	–	–
CC(C)C[C@H](NC(=O)CNC(=O)[C@H](CC(C(=O)O)C(=O)O)NC(=O)[C@H](C)NC(=O)[C@H](Cc1c[nH]c2ccccc12)NC(=O)[C@H](CCCCN)NC(=O)[C@H](C)NC(=O)[C@@H](NC(=O)[C@H](CC(C(=O)O)C(=O)O)NC(=O)[C@@H]1C[C@@H](O)CN1C(=O)[C@H](CCC(=O)O)NC(=O)CN)C(C)C)C(=O)N[C@@H](CCCNC(=N)N)C(=O)N[C@@H](CC(C(=O)O)C(=O)O)C(=O)N[C@@H](CCCCN)C(=O)N[C@@H](C)C(=O)N[C@@H](C)C(=O)N[C@@H](CO)C(=O)N[C@@H](CC(N)=O)C(N)=O (H-GE[Hyp][Gla]VAKWA[Gla]GLR[Gla]KAASN-NH2)	–	–	–	–	16	10.7 min	16.5 min	21 min	> 10	Active	–
CC[C@H](C)[C@H](NC(=O)[C@H](CC(N)=O)NC(=O)[C@H](CC(C(=O)O)C(=O)O)NC(=O)[C@H](CCCNC(=N)N)NC(=O)[C@H](C)NC(=O)[C@H](CC(C)C)NC(=O)[C@H](CC(C(=O)O)C(=O)O)NC(=O)[C@H](C)NC(=O)[C@H](C)NC(=O)[C@H](CCSC)NC(=O)[C@H](CCCCN)NC(=O)[C@H](C)NC(=O)[C@@H](NC(=O)[C@H](CC(C(=O)O)C(=O)O)NC(=O)[C@H](CC(C(=O)O)C(=O)O)NC(=O)[C@H](CCC(=O)O)NC(=O)CN)C(C)C)C(=O)N[C@@H](C)C(=O)N[C@@H](CCCCN)C(=O)NCC(=O)N[C@@H](CS)C(=O)N[C@@H](CCCCN)C(=O)N[C@H](C(=O)N[C@@H](CC(N)=O)C(=O)N[C@@H](CS)C(=O)N[C@@H](Cc1ccc(O)cc1)C(=O)N1CCC[C@H]1C(=O)O)C(C)C [CONANTOKIN-R]	> 10000 nM	1000 nM	1000 nM	7000 nM	> 10	–	–	–	< 0.1	–	–
